# ChEMBL document CHEMBL1156450, “Naloxone acts as a potent analgesic in transgenic mouse models of sickle cell anemia” (Proc Natl Acad Sci U S A, 2007)
# Activity calls are given as the source filed them. The calls are words filed in the database; no cut-off is given here.
# What was measured:
# [1] = tested on: Mus musculus; experiment: Antinociceptive effect in icv dosed sickle cell anemic NY1DD transgenic mouse after 10 mins by heat tail flick test; type: functional
# Procedure, shortened: (§1)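 Male mice aged 10–12 weeks, housed on a 12-h light/dark cycle. Radiant heat was aimed at the dorsal tail and the latency to flick was recorded. Dosing volumes were 5 μl per mouse for i.c.v. and i.t. and 10 ml/kg for s.c. At least three groups of 8–10 mice per paradigm; each mouse was used once. ED50 with 95% confidence intervals came from a parallel line assay.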
# [2] = tested on: Mus musculus; experiment: Antinociceptive effect in […] dosed sickle cell anemic NY1DD transgenic mouse after 10 mins by heat tail flick test; type: functional
# [3] = tested on: Mus musculus; experiment: Antinociceptive effect in sc dosed sickle cell anemic NY1DD transgenic mouse after 60 mins by heat tail flick test; type: functional; details: 1 h; procedure, shortened: as §1
# [4] = tested on: Mus musculus; experiment: Antinociceptive effect in icv dosed C57BL/6J mouse after 10 mins by heat tail flick test; type: functional; procedure, shortened: as §1
# [5] = tested on: Mus musculus; experiment: Antinociceptive effect in intrathecally dosed C57BL/6J mouse after 10 mins by heat tail flick test; type: functional; procedure, shortened: as §1
# [6] = tested on: Mus musculus; experiment: Antinociceptive effect in sc dosed C57BL/6J mouse after 60 mins by heat tail flick test; details: 1 h
# [7] = organism: Mus musculus; experiment: Decrease in analgesic activity in CCL5 pretreated C57BL/6J mouse; type: functional, organism-based
# Procedure, shortened: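 C57BL/6J mice were pretreated i.c.v. with murine RANTES (CCL5) at two doses 20 min before i.c.v. morphine, then tested by radiant heat tail-flick. The antagonist ED50 of RANTES was given with a 95% confidence interval. For reversal, 50 ng Met-RANTES per mouse was given 2 h before RANTES.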
# [8] = tested on: Mus musculus; experiment: Antinociceptive effect in icv dosed sickle cell anemic hBERK1 transgenic mouse after 10 mins by heat tail flick test; type: functional; procedure, shortened: as §1
# [9] = biological target: T1, C-C chemokine receptor type 5 (Mus musculus, UniProt P51682); experiment: Binding affinity to CCR5 in NY1DD transgenic mouse brain membrane; type: tissue-based
# Procedure, shortened: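 [3H]Naloxone saturation binding on pooled brains (cerebellum removed) from three mice. Tissue was homogenized in ice-cold Hepes pH 7.4, washed repeatedly with a 90-min ice step to deplete endogenous opiates, and used as a 2% suspension. Incubation was 90 min at room temperature; nonspecific binding was defined with 10 μM naloxone. Samples were filtered on PEI-soaked GF/C and counted by scintillation. Kd came from global fitting. Triplicates; 2–3 experiments, mean ± SEM.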
# [10] = biological target: T1, C-C chemokine receptor type 5; experiment: Binding affinity to CCR5 in C57BL/6J mouse brain membrane; type: cell membranes
# [11] = organism: Mus musculus; experiment: Down-regulation of CCR5 mRNA expression in sickle cell anemic NY1DD transgenic mouse; type: functional, organism-based
# Procedure, shortened: (§2)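 C57BL/6J and NY1DD mice received 25 pmol per mouse of drug or 0.9% saline (5 μl). Brains were removed 10 min later, frozen in liquid N2 and used for RNA isolation and cDNA microarray hybridization (control RNA labeled with Cy3-dCTP; 42°C for 16 h).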
# [12] = organism: Mus musculus; experiment: Down-regulation of CCR5 mRNA expression in C57BL/6J mouse; type: functional, organism-based; procedure, shortened: as §2
# [13] = tested on: Mus musculus; experiment: Reduction of analgesic activity in NY1DD transgenic mouse pretreated with Met-RANTES 2 hrs before drug administration; type: functional, organism-based
# Procedure, shortened: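 NY1DD mice received Met-RANTES at 50 ng per mouse 2 h before the test drug. Analgesia was measured by radiant heat tail-flick.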
# [14] = tested on: Mus musculus; experiment: Antinociceptive effect in NY1DD transgenic mouse assessed as partial agonist response at 8 nmol, icv by heat tail flick test; type: functional
# [15] = organism: Mus musculus; experiment: Antinociceptive effect in NY1DD transgenic mouse assessed as partial agonist response at 2.5 nmol by heat tail flick test; type: functional
# [16] = tested on: Mus musculus; experiment: Antinociceptive effect in icv dosed NY1DD transgenic mouse after 1 hr by heat tail flick test; type: functional; procedure, shortened: as §1
# [17] = tested on: Mus musculus; experiment: Antinociceptive effect in intrathecally dosed NY1DD transgenic mouse after 6 hrs by heat tail flick test; type: functional; procedure, shortened: as §1
# T1 sequence (P51682 whole entry): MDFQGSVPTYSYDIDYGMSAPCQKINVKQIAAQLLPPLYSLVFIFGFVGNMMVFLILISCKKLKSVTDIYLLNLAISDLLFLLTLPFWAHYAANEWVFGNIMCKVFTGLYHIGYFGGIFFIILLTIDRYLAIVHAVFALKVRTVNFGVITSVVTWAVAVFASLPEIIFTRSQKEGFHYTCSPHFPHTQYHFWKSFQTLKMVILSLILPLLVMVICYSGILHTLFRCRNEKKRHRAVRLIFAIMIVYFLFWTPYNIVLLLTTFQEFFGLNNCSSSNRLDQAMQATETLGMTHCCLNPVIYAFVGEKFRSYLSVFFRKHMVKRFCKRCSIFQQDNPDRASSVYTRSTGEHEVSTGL
compound,measurement,setting,value
CN1CC[C@]23c4c5ccc(O)c4O[C@H]2[C@@H](O)C=C[C@H]3[C@H]1C5 [MORPHINE],ED50,[1],3.95 nmol
same,ED50,[2],0.085 nmol
same,ED50,[3],2.36 µmol/kg
same,ED50,[4],2.7 nmol
same,ED50,[5],0.088 nmol
same,ED50,[6],6.47 µmol/kg
same,Activity,[7],Active
C=CCN1CC[C@]23c4c5ccc(O)c4O[C@H]2C(=O)CC[C@@]3(O)[C@H]1C5 [NALOXONE],ED50,[1],0.014 nmol
same,ED50,[2],0.045 nmol
same,ED50,[3],2.83 µmol/kg
same,ED50,[8],0.03 nmol
same,Kd,[9],10.5 nM
same,Kd,[10],20.8 nM
same,Activity,[11],Active
same,Activity,[12],inactive
same,Activity,[13],Active
O=C1CC[C@@]2(O)[C@H]3Cc4ccc(O)c5c4[C@@]2(CCN3CC2CC2)[C@H]1O5 [NALTREXONE],Activity,[14],33%
Oc1ccc2c3c1O[C@H]1c4[nH]c5ccccc5c4C[C@@]4(O)[C@@H](C2)N(CC2CC2)CC[C@]314 [NALTRINDOLE],Activity,[15],10%
Oc1ccc2c3c1O[C@H]1c4[nH]c5c(c4C[C@@]4(O)[C@@H](C2)N(CC2CC2)CC[C@]314)C[C@@]1(O)[C@H]2Cc3ccc(O)c4c3[C@@]1(CCN2CC1CC1)[C@H]5O4 [NORBINALTORPHIMINE],ED50,[16],1.55 nmol
same,ED50,[17],0.46 nmol
